Experimental findings from ChEMBL document CHEMBL4342456, “Preventing Morphine-Seeking Behavior through the Re-Engineering of Vincamine's Biological Activity” (J Med Chem, 2020) are described below.

Molecules are shown by their SMILES. Activity calls are given as the source filed them. The rule behind the calls is not given here.

The nature of data set [1]: Toxicity in C57BL/6J mouse at 60 nmol, icv measured for 2 days by conditioned place preference test. The conditions noted are these: in vivo, icv_or_intrathecal, 48 h.
For data set [2], the target named is T1, Muscarinic acetylcholine receptor M4 (Homo sapiens) (UniProt P08173).
T1 sequence (whole entry): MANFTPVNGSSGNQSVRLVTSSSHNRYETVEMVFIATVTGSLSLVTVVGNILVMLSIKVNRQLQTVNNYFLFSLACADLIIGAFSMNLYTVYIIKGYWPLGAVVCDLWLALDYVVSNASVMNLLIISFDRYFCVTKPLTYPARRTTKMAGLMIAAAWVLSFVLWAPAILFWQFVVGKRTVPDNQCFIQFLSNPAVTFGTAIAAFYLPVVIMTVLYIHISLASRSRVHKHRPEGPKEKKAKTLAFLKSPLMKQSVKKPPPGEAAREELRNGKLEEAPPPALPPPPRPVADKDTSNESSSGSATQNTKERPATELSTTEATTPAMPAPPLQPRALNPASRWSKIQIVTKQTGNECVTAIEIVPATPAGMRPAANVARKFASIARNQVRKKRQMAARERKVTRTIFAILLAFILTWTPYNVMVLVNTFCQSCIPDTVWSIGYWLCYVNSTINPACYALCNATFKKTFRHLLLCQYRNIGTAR
Put plainly: Antagonist activity at human Gs/Gi/o-coupled CHRM4 expressed in CHOK1 cells assessed as inhibition in acetylcholine-induced beta-arrestin 2 recruitment at 20 uM incubated for 30 mins followed by acetylcholine addition and measured after 90 or 180 mins by pathhunter beta-arrestin assay relative to control. It counts as cell-based. The gist of the method:
(§1)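 PathHunter beta-arrestin recruitment, antagonist mode, run at DiscoverX. Cells seeded and held at 37 °C, then preincubated with test sample for 30 min at 37 °C or room temperature (1% vehicle). Agonist then added at EC80 for 90 or 180 min. IC50 comes from concentration–response runs in the same format.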

The target in another data set is T2, Orexin receptor type 2 (Homo sapiens, UniProt O43614).
T2 sequence (O43614 whole entry): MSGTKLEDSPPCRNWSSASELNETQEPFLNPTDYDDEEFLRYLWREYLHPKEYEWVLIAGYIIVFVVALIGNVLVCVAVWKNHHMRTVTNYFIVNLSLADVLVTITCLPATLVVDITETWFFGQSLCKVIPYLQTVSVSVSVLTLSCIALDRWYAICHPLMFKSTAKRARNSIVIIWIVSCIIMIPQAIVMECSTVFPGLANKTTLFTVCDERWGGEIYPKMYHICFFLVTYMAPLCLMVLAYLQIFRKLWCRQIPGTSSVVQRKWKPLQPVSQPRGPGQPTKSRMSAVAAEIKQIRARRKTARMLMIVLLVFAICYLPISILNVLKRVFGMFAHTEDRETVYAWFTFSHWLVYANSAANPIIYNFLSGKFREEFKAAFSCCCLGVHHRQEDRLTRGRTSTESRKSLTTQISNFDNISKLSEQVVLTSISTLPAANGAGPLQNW
In words: Antagonist activity at human Gq-coupled HCRTR2 expressed in CHOK1 cells assessed as inhibition in Orexin A-induced beta-arrestin 2 recruitment incubated for 30 mins followed by Orexin A addition and measured after 90 or 180 mins by pathhunter beta-arrestin assay. It counts as cell-based. The essentials:
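PathHunter beta-arrestin recruitment, antagonist mode, run at DiscoverX. Cells seeded and held at 37 °C, then preincubated with test sample for 30 min at 37 °C or room temperature (1% vehicle). Agonist then added at EC80 for 90 or 180 min. […] IC50 comes from concentration–response runs in the same format.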

The test system of data set [3] is Mus musculus. Put plainly: Suppression of drug-induced cocaine-seeking behavior in C57BL/6J mouse assessed as reduction in morphine-conditioned place preference at 60 nmol, icv administered 20 mins prior to behavioral morphine addition measured twice weekly for 7 weeks. The format is functional, organism-based. The conditions noted are these: in the assay text read “morphine-seeking” for “cocaine-seeking”. The gist of the method:
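Male C57BL/6J mice, 7–11 weeks, 20–33 g. Three-compartment counterbalanced place conditioning. Test agent given i.c.v. in 10% Solutol HS 15/90% saline, 20 min before morphine (10 mg/kg i.p., in 0.9% saline). Mice then confined 40 min in the paired outer chamber. Saline i.p. conditioning in the opposite chamber followed 4 h later. Preference was scored in a 30 min automated test. n = 16–30/group; two-way ANOVA with Tukey post hoc.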

The target of data set [4] is Histamine H1 receptor (Homo sapiens) (UniProt P35367). The conditions noted are these: at 20 µM.
Histamine H1 receptor (Homo sapiens), sequence (P35367 whole entry): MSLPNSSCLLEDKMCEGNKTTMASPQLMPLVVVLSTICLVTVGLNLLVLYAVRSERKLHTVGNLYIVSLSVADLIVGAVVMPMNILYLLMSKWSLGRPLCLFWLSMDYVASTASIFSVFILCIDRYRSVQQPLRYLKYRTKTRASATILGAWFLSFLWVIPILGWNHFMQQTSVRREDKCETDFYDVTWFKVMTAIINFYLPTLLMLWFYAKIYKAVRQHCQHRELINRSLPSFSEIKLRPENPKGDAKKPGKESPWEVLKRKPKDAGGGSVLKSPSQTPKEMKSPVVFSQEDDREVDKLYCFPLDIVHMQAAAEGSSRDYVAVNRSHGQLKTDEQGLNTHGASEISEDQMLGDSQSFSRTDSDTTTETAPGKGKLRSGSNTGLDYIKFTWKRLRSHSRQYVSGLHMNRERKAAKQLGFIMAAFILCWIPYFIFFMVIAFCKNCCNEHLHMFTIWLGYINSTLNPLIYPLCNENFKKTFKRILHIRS
Data set [5] deals with T3, Prolactin-releasing peptide receptor (Homo sapiens) (UniProt P49683).
T3 sequence (whole entry): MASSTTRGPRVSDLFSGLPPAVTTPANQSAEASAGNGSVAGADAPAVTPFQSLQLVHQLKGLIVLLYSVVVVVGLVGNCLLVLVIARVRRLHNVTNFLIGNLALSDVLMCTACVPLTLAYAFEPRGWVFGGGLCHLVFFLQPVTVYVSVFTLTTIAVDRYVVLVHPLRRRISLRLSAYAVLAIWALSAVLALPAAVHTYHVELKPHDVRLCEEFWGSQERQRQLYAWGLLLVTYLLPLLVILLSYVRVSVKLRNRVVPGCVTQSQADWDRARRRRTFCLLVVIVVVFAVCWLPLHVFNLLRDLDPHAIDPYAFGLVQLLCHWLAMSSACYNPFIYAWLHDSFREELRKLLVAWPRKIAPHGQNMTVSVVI
In words: Antagonist activity at human Gq-coupled PRLHR expressed in CHOK1 cells assessed as inhibition in prolactin releasing peptide (1 to 31)-induced beta-arrestin 2 recruitment at 20 uM incubated for 30 mins followed by prolactin releasing peptide (1 to 31) addition and measured after 90 or 180 mins by pathhunter beta-arrestin assay relative to control. The format is cell-based. The essentials:
as §1

Data set [6] has as its system Mus musculus. In words: Suppression of drug-induced morphine-seeking behavior in C57BL/6J mouse assessed as reduction in stress-induced reinstatement of morphine-CPP at 60 nmol, icv administered 15 mins prior to testing by forced swim test.
Data set [7] has as its target C-X-C chemokine receptor type 4 (Homo sapiens) (UniProt P61073). In words: Antagonist activity at human Gi/o-coupled CXCR4 expressed in mouse C2C12 cells assessed as inhibition in CXCL12-induced beta-arrestin 2 recruitment at 20 uM incubated for 30 mins followed by CXCL12 addition and measured after 90 or 180 mins by pathhunter beta-arrestin assay relative to control. It counts as cell-based. The essentials: as §1

A further data set addresses Cannabinoid receptor 1 (Homo sapiens, UniProt P21554). In words: Antagonist activity at human Gi/o-coupled CNR1 expressed in CHOK1 cells assessed as inhibition in CP55940-induced beta-arrestin 2 recruitment at 20 uM incubated for 30 mins followed by CP55940 addition and measured after 90 or 180 mins by pathhunter beta-arrestin assay relative to control. It counts as cell-based. The essentials: as §1

The target of data set [8] is C-C chemokine receptor type 8 (Homo sapiens, UniProt P51685). In words: Antagonist activity at human CCR8 expressed in CHOK1 cells assessed as inhibition in CCL1-induced beta-arrestin 2 recruitment at 20 uM incubated for 30 mins followed by CCL1 addition and measured after 90 or 180 mins by pathhunter beta-arrestin assay relative to control. It counts as cell-based. The essentials:
as §1

Cannabinoid receptor 1, sequence (P21554 whole entry): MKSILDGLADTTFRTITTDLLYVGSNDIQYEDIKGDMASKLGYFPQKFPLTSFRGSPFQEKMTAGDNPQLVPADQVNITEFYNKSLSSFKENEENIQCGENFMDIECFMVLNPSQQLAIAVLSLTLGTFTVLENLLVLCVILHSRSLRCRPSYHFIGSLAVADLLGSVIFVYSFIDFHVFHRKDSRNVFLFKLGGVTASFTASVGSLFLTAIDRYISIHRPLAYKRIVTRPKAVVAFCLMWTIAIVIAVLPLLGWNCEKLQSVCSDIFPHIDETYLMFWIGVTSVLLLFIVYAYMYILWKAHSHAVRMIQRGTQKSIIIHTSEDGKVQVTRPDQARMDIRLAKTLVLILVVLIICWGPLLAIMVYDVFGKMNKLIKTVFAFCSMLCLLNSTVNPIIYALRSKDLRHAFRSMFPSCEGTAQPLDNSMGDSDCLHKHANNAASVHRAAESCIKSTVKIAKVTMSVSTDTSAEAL
C-X-C chemokine receptor type 4 (Homo sapiens), sequence (P61073 whole entry): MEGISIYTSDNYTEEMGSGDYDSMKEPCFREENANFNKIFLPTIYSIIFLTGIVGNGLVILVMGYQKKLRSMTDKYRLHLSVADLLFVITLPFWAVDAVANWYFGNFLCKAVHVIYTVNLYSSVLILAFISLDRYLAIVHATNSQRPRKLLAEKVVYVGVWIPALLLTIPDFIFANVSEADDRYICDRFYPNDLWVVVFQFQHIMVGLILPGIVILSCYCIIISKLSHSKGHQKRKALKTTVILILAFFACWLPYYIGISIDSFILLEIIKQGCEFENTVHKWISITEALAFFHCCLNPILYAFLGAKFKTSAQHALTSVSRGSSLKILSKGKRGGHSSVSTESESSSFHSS
C-C chemokine receptor type 8, sequence (P51685 whole entry): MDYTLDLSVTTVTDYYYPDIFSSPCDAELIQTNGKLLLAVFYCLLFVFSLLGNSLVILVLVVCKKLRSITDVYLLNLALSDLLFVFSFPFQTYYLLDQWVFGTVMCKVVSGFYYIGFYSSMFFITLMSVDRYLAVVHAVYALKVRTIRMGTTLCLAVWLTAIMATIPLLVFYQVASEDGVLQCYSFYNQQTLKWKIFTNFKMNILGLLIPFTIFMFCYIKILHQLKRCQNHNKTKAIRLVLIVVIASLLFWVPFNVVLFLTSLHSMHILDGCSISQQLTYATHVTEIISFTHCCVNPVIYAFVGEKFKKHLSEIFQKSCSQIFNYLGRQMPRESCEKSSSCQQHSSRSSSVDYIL

Regarding `CC[C@@]12CCCN3CCc4c([nH]c5ccccc45)[C@]31N(Cc1cn(Cc3ccccc3)nn1)C(=O)C2`, the Activity result in [1] is given as “Non-Toxic”. The inhibition stood at 75% in data set [2]; 17% in data set [4]; 59% in data set [5]; 34% in data set [7]; 48% at Cannabinoid receptor 1; 59% in data set [8]. Moreover, at Orexin receptor type 2, the IC50 was 2260 nM. The result in the data set on Mus musculus [3] and in the data set with Mus musculus [6] was Active.
